Results published in paper PMC2752828 (Organic & biomolecular chemistry, 2008).

Biological target: T1, Cdc25B catalytic domain (Homo sapiens, UniProt P30305)
T1 sequence (P30305 374-551 limits assumed): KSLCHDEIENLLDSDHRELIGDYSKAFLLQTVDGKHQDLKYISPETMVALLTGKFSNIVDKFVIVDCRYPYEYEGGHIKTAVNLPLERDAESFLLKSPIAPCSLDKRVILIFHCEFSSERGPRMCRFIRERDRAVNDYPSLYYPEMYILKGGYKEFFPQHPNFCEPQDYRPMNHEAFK
Assay: OMFP fluorescence phosphatase assay, 10-point curve
Type: biochemical
How it was run: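 Recombinant human Cdc25B catalytic domain incubated with test compound and O-methylfluorescein phosphate substrate for 60 min; fluorescence change read at 485 nm excitation/525 nm emission. Percent inhibition taken relative to maximum and minimum controls. IC50 fitted to four-parameter logistic model over 10 concentrations, 25 μM to 0.2 μM; two independent experiments in triplicate.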

IC50 [nM]	SMILES
500 ± 100	O=C1C(Cl)=C(NCCN2CCOCC2)C(=O)c2nccnc21 [WDP1263, 6-Chloro-7-(2-morpholin-4-yl-ethylamino)quinoxaline-5,8-dione]
1100 ± 100	O=C1C(Cl)=C(NCCN2CCOCC2)C(=O)c2c(Cl)ccnc21 [WDP1079, 4,7-Dichloro-6-(2-morpholin-4-yl-ethylamino)quinoline-5,8-dione]
5300 ± 600	COc1ccnc2c1C(=O)C(NCCN1CCOCC1)=C(F)C2=O [WDP1149, 7-Fluoro-4-methoxy-6-(2-morpholin-4-yl-ethylamino)quinoline-5,8-dione]
